Each structure is given as a SMILES string. Some results are limits rather than exact numbers.

Usually EC90 stands for the concentration needed for an effect of 90%. A low value points to an effect from little substance. For orientation: CC50 means the concentration at which the toxic effect on the cells reaches its halfway point. A low value points to greater toxicity to the cells.

The subject of the first experiment is Hepatitis C virus. As to the kind of experiment: Effective concentration against HCV RNA replication in a subgenomic replicon Huh7 cell line. The note with it: Huh-7. The class given is functional, Hepacivirus hominis. In a few lines:
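HCV replicon Clone A cells in log-phase growth exposed to various compound concentrations for 3 days. HCV RNA extracted and quantified by real-time PCR. EC90 is the concentration reducing HCV RNA by 90%.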
On the technique in general: A replicon is a self-replicating genome or part of one, used to study replication in cells.
In turn, `CCNc1cc(=O)n2c3c1nnn3C[C@H]1O[C@@H]2[C@H](O)C1O` (single isomer, unassigned) returned an EC90 above 100 µM.

Turning to `Cc1cc(=O)n2c3c1nnn3C[C@H]1O[C@@H]2[C@H](O)C1O` (single isomer, unassigned), the 90% effect level (EC90) was put at 15.4 µM.

Molecule `COCCNc1cc(=O)n2c3c1nnn3C[C@H]1O[C@@H]2[C@H](O)C1O` (single isomer, unassigned) showed an EC90 of 86.1 µM.

On to `CN(C)c1cc(=O)n2c3c1nnn3C[C@H]1O[C@@H]2[C@H](O)C1O` (single isomer, unassigned), for which the EC90 was above 100 µM.

`CNc1cc(=O)n2c3c1nnn3C[C@H]1O[C@@H]2[C@H](O)C1O` (single isomer, unassigned) came in with a concentration for an effect of 90% (EC90) of 7.4 µM.

In the case of `O=c1c(Cl)cc2nnn3c2n1[C@@H]1O[C@H](C3)C(O)[C@H]1O` (single isomer, unassigned), it took 2.1 µM to reach the 90% level (EC90).

`O=c1ccc2nnn3c2n1[C@@H]1O[C@H](C3)C(O)[C@H]1O` (single isomer, unassigned) returned an EC90 of 79.8 µM.

In the case of `OC1[C@@H](O)[C@H]2O[C@@H]1Cn1nnc3ccc(=S)n2c31` (single isomer, unassigned), the 90% effect concentration (EC90) was found to be 10 µM.

The molecule `CCCNc1cc(=O)n2c3c1nnn3C[C@H]1O[C@@H]2[C@H](O)C1O` (single isomer, unassigned) showed an EC90 above 100 µM.

In the case of `CCCCNc1cc(=O)n2c3c1nnn3C[C@H]1O[C@@H]2[C@H](O)C1O` (single isomer, unassigned), the EC90 was above 100 µM.

For the molecule `O=c1cc(NCCO)c2nnn3c2n1[C@@H]1O[C@H](C3)C(O)[C@H]1O` (single isomer, unassigned), the 90% effect concentration (EC90) was above 100 µM.

The molecule `O=c1c(Br)cc2nnn3c2n1[C@@H]1O[C@H](C3)C(O)[C@H]1O` (single isomer, unassigned) returned an EC90 of 1.9 µM.

Regarding `Nc1cc(=O)n2c3c1nnn3C[C@H]1O[C@@H]2[C@H](O)C1O` (single isomer, unassigned), the concentration for an effect of 90% (EC90) was 29.7 µM.

Consider `O=c1cc(NC2CC2)c2nnn3c2n1[C@@H]1O[C@H](C3)C(O)[C@H]1O` (single isomer, unassigned), for which the EC90 is above 100 µM.

`O=c1cc(NCCCO)c2nnn3c2n1[C@@H]1O[C@H](C3)C(O)[C@H]1O` (single isomer, unassigned) displayed an EC90 above 100 µM.

A further experiment concerns Huh-7. As to the kind of experiment: Cytotoxic concentration against HCV RNA replication in a subgenomic replicon Huh7 cell line. The experiment is classed as functional. The note with it: Homo sapiens.
`CCNc1cc(=O)n2c3c1nnn3C[C@H]1O[C@@H]2[C@H](O)C1O` (single isomer, unassigned) gave a CC50 above 100 µM.

`Cc1cc(=O)n2c3c1nnn3C[C@H]1O[C@@H]2[C@H](O)C1O` (single isomer, unassigned) gave a CC50 of 22.6 µM.

Regarding `COCCNc1cc(=O)n2c3c1nnn3C[C@H]1O[C@@H]2[C@H](O)C1O` (single isomer, unassigned), half-maximal cytotoxicity (CC50) was put at 97.3 µM.

`CN(C)c1cc(=O)n2c3c1nnn3C[C@H]1O[C@@H]2[C@H](O)C1O` (single isomer, unassigned) registered a half-maximal cytotoxic concentration (CC50) above 100 µM.

`CNc1cc(=O)n2c3c1nnn3C[C@H]1O[C@@H]2[C@H](O)C1O` (single isomer, unassigned) came in with a 50% cytotoxic concentration (CC50) of 4.6 µM.

Consider `O=c1c(Cl)cc2nnn3c2n1[C@@H]1O[C@H](C3)C(O)[C@H]1O` (single isomer, unassigned), for which the midpoint of cytotoxicity, the CC50, lay at 0.06 µM.

`O=c1ccc2nnn3c2n1[C@@H]1O[C@H](C3)C(O)[C@H]1O` (single isomer, unassigned) displayed a cytotoxic concentration (CC50) of 30.6 µM.

Consider `OC1[C@@H](O)[C@H]2O[C@@H]1Cn1nnc3ccc(=S)n2c31` (single isomer, unassigned), for which the midpoint of cytotoxicity, the CC50, lay at 11.9 µM.

As to `CCCNc1cc(=O)n2c3c1nnn3C[C@H]1O[C@@H]2[C@H](O)C1O` (single isomer, unassigned), the CC50 was above 100 µM.

`CCCCNc1cc(=O)n2c3c1nnn3C[C@H]1O[C@@H]2[C@H](O)C1O` (single isomer, unassigned) returned a CC50 above 100 µM.

In the case of `O=c1cc(NCCO)c2nnn3c2n1[C@@H]1O[C@H](C3)C(O)[C@H]1O` (single isomer, unassigned), the CC50 is above 100 µM.

For the molecule `O=c1c(Br)cc2nnn3c2n1[C@@H]1O[C@H](C3)C(O)[C@H]1O` (single isomer, unassigned), the CC50 was 1.5 µM.

The molecule `Nc1cc(=O)n2c3c1nnn3C[C@H]1O[C@@H]2[C@H](O)C1O` (single isomer, unassigned) had a CC50 of 74.2 µM.

Molecule `O=c1cc(NC2CC2)c2nnn3c2n1[C@@H]1O[C@H](C3)C(O)[C@H]1O` (single isomer, unassigned) had a half-maximal cytotoxic concentration (CC50) above 100 µM.

Molecule `O=c1cc(NCCCO)c2nnn3c2n1[C@@H]1O[C@H](C3)C(O)[C@H]1O` (single isomer, unassigned) displayed a half-maximal cytotoxic concentration (CC50) above 100 µM.

The values above are taken from ChEMBL document CHEMBL1140444, “Synthesis and structure-activity relationships of novel anti-hepatitis C agents: N3,5'-cyclo-4-(beta-D-ribofuranosyl)-vic-triazolo[4,5-b]pyridin-5-one derivatives” (2005).
